From publication PMC7042484 (Redox Biology, 2020)
Entries after “also recorded” stand apart in the source; their conditions may differ.

Tests used:
[1] = molecular target: T1, wild-type dehydrogenase domain of bacterial NOX5 (Cylindrospermum stagnale, UniProt K9WT99); assay: NADPH-depletion assay on purified wild-type NOX5 dehydrogenase domain; format: biochemical
T1 sequence (K9WT99 413-693): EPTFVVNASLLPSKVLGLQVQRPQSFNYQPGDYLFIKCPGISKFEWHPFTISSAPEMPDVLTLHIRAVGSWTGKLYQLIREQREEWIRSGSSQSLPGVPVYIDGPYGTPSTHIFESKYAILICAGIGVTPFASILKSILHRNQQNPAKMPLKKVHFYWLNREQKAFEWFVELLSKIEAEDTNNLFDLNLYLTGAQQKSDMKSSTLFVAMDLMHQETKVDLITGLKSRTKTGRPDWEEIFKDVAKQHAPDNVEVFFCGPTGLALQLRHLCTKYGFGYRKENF

xanthine oxidase = xanthine oxidase (Bos taurus, UniProt P80457); assay: Xanthine Oxidase assay; format: biochemical; conditions: 100 μM compound, hypoxanthine, Amplex Red/peroxidase
xanthine oxidase, sequence (P80457 whole entry): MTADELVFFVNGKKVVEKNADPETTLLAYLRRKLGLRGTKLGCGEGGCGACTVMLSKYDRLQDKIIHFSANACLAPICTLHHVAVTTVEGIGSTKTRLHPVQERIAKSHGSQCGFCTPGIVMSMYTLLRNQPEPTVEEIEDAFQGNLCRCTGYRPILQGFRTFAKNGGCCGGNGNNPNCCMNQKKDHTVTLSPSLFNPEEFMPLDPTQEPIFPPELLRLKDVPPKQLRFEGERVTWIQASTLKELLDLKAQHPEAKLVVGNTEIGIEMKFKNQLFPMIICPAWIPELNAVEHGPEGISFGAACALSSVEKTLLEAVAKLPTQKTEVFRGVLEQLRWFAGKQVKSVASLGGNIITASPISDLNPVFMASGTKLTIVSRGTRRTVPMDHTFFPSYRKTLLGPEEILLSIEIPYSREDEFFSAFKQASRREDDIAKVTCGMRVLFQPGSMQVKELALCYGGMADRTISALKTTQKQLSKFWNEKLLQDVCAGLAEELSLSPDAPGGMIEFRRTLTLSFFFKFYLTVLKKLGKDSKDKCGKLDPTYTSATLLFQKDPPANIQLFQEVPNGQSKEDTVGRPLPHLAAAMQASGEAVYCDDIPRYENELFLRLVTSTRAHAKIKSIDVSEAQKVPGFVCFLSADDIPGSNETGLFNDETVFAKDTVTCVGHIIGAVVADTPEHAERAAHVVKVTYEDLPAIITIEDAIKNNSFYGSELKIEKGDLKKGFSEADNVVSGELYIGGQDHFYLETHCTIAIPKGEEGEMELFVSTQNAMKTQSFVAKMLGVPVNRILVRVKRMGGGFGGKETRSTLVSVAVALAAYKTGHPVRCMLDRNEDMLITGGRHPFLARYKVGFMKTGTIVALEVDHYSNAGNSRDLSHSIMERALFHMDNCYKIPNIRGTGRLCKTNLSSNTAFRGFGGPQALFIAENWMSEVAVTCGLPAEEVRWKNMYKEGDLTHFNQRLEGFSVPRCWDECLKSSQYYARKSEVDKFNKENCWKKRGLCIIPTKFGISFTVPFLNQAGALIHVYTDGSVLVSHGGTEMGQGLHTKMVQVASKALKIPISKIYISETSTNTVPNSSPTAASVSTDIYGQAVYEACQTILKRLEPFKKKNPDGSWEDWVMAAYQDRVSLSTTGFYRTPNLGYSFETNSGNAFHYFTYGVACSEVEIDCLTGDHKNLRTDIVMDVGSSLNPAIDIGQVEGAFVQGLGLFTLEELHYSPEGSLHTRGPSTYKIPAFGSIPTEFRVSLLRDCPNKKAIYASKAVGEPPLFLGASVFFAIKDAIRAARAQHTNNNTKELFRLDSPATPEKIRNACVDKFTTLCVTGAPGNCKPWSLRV
Method in brief: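 Compound (100 μM) with xanthine oxidase, 100 μM Amplex Red, 0.4 U/mL horseradish peroxidase and 0.2 mM hypoxanthine. 15 min at 37 °C; H2O2-derived resorufin read by fluorescence, ex 530/em 590 nm.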

bacterial NOX5 [2] = molecular target: T2, bacterial NOX5 (Cylindrospermum stagnale, UniProt K9WT99); assay: Initial evaluation on NOX5 membrane preparations; format: biochemical; conditions: for inhibition of NOX5 (in words): 100 μM compound, membranes
T2 sequence (K9WT99 1-693): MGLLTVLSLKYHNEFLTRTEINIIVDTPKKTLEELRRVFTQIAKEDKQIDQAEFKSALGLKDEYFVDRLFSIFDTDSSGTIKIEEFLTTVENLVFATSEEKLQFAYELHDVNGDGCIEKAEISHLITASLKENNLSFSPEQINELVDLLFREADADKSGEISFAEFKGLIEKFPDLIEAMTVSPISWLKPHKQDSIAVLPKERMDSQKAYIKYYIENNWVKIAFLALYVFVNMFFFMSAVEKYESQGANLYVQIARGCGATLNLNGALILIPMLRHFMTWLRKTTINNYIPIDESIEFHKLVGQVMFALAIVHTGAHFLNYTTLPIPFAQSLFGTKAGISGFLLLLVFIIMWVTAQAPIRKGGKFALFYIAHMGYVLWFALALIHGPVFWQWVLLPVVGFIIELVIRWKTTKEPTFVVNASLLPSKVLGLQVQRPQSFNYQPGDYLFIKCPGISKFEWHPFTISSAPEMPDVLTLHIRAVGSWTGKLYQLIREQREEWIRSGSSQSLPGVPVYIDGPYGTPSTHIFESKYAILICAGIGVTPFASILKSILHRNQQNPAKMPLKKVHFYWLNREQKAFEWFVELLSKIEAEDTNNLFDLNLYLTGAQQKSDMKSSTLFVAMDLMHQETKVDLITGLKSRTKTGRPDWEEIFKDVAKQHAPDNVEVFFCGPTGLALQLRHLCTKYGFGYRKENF

human NOX2 [3] = molecular target: T3, human NOX2 (Homo sapiens, UniProt P04839); assay: Initial evaluation on NOX2 membrane preparations; format: biochemical; conditions: for inhibition of NOX2 (in words): 100 μM compound, membranes
T3 sequence (P04839 2-570 limits assumed): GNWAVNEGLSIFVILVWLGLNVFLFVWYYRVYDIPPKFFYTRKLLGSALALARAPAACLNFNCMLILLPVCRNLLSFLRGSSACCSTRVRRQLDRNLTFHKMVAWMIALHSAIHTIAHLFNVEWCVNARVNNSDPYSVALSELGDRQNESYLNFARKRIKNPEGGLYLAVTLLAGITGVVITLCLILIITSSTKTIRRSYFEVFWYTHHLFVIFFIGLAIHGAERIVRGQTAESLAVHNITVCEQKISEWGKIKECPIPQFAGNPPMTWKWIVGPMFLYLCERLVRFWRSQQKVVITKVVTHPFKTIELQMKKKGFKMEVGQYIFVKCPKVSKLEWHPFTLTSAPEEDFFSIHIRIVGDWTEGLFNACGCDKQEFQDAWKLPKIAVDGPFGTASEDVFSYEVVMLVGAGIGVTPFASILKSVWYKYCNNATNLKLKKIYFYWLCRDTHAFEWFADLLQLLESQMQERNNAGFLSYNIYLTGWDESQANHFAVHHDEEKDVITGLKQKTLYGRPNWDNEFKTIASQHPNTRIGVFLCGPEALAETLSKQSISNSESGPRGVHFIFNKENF
T3 sequence (P13498 2-195 partner limits assumed): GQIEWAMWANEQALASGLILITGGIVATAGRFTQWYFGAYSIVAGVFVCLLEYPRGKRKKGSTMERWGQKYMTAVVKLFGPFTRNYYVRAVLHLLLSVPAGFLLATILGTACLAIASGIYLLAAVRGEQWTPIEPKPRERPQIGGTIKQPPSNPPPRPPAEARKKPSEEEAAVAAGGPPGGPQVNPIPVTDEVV

[4] = molecular target: C-terminal mutant dehydrogenase domain of bacterial NOX5; assay: NADPH-depletion assay on C-terminal mutant NOX5 dehydrogenase domain; format: biochemical, Cylindrospermum stagnale; conditions: uncompetitive, low-activity mutant of the dehydrogenase domain
human NOX4 = molecular target: T4, human NOX4 (Homo sapiens, UniProt Q9NPH5); assay: Initial evaluation on NOX4 membrane preparations; format: biochemical; conditions: for inhibition of NOX4 (in words): 100 μM compound, membranes
T4 sequence (Q9NPH5 1-578): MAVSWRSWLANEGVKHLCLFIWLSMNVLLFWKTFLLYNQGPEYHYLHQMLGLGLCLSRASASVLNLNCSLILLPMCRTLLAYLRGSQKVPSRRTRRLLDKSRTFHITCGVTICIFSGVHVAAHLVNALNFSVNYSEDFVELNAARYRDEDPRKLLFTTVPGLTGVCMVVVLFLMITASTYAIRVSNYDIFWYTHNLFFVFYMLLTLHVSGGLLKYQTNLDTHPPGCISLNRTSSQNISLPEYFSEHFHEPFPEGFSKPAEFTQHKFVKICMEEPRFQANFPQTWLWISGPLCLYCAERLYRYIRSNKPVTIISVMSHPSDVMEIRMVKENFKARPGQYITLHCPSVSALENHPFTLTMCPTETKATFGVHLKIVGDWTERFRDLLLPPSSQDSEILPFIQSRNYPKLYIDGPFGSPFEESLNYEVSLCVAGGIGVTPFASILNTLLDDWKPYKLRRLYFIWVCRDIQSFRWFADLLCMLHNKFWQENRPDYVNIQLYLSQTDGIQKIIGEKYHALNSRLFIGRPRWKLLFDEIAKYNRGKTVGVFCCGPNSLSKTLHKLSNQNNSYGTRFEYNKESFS
T4 sequence (P13498 2-195 partner limits assumed): T3 sequence (P13498 2-195 partner limits assumed)
Method in brief: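 NOX4-p22 membranes from transfected HEK293 EBNA-1 cells, compound 100 μM, 10 min preincubation at 4 °C in PBS. Amplex Red: 100 μg membranes, 12.5 μM Amplex Red, 0.02 U/ml HRP, 40 μM FAD, started with 40 μM NADPH, ex 572/em 583 nm. CBA: 50 μg membranes, 20 μM FAD, then 200 μM coumarin boronic acid and 50 μM NADPH, ex 320/em 430 nm.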

bacterial NOX5 [5] = molecular target: T2, bacterial NOX5; assay: MCLA assay on NOX5 membranes; format: biochemical
Method in brief: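 E. coli membranes carrying FLAG-(His)8-SUMO-tagged C. stagnale NOX5, 12 μg, in PBS with 1 mM CaCl2, 0.5 μM FAD and 1 μM MCLA. Compound (100 μM single point, or concentration series) 10 min at 25 °C. Started with 200 μM NADPH; chemiluminescence read. Membranes lacking NOX5 set noise level. IC50 by sigmoidal fit, % of untreated control.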

[6] = molecular target: full-length bacterial NOX5 (Cylindrospermum stagnale, UniProt K9WT99); assay: biochemical
[7] = MCLA auto-oxidation assay; conditions: 100 μM compound
[8] = Amplex Red/peroxidase assay in the absence of a NOX enzyme; conditions: 100 μM compound, no NOX enzyme, NADPH present
Method in brief: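 Compound (100 μM) added to the Amplex Red/horseradish peroxidase H2O2 read-out with NADPH present but no NOX membranes, to probe reagent interference. Resorufin fluorescence read on a plate reader.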

[9] = system: wild-type NOX5 dehydrogenase domain; assay: Thermal shift analysis on purified NOX5 dehydrogenase domain; format: binding, Cylindrospermum stagnale; conditions: inflection temperature Ti, 35–95 °C
Method in brief: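 Wild-type purified NOX5 dehydrogenase domain, with or without ligand, heated from 35 °C to 95 °C over 3 min on a Tycho system; inflection temperature (Ti) determined.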

[10] = NADH-PMS superoxide-scavenging assay; conditions: 100 μM compound, PMS-NADH/nitroblue tetrazolium
Method in brief: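 Non-enzymatic superoxide generation in 16 mM Tris-HCl pH 8.0 with 80 μM nitroblue tetrazolium and 70 μM NADH plus compound (100 μM). Started with 5 μM phenazine methosulfate; 5 min at 25 °C; A560. SOD as positive control; lower absorbance than the negative control scored as scavenging.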

NOXs = assay: Initial evaluation of NOX inhibitors, isoform not specified; format: biochemical; conditions: 100 μM compound
[11] = molecular target: T5, wild-type dehydrogenase domain of NOX5 (Cylindrospermum stagnale, UniProt K9WT99); assay: Microscale thermophoresis binding assay on purified NOX5 dehydrogenase domain
T5 sequence (K9WT99 413-693): T1 sequence (K9WT99 413-693)
Method in brief: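 Microscale thermophoresis with fluorescently labelled wild-type NOX5 dehydrogenase domain (~200 nM). Ligand given as 16 serial dilutions up to 6.4 mM in 50 mM Hepes, 240 mM NaCl, 0.5% glycerol, 250 μM FAD, 0.1% pluronic acid, pH 7.5. Incubated 10 min at 25 °C; recorded at 25 °C, red channel. Kd from binding isotherms, triplicate, standard deviation.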

human NOX2 [12] = molecular target: T3, human NOX2; assay: MCLA assay on NOX2 membranes; format: biochemical; conditions: 100 μM compound

Structure (SMILES) | inhibition of the hydrogen peroxide-producing activity of xanthine oxidase (xanthine oxidase) | inhibition of NOX5 (in words) (bacterial NOX5 [2]) | inhibition of NOX2 (in words) (human NOX2 [3]) | inhibition of NOX4 (in words) (human NOX4) | interference with MCLA auto-oxidation [7] | superoxide scavenging [10] | further results
c1ccc2c(c1)[I+]c1ccccc1-2 [DPI, Diphenylene iodonium] | powerful inhibitions; also recorded: inhibits xanthine oxidase | full | full | full | – | – | αKi ([1]; wild-type domain, exogenous FAD 300 μM): 127 ± 13 µM; αKi [4]: 0.42 ± 0.06 µM; IC50 (bacterial NOX5 [5]): 3280 ± 1320 nM; Ki [6]: 980 ± 140 nM
CC(C)c1c(C(=O)Nc2ccccc2)c(-c2ccccc2)c(-c2ccc(F)cc2)n1CC[C@@H](O)C[C@@H](O)CC(=O)O [Atorvastatin] | – | – | – | – | – | – | inhibition at 100 µM (bacterial NOX5 [2]; read-out: inhibition of NOX5): ~50%
CC1=NN(c2ccccc2)CC1 [3-methyl-1-phenyl-2-pyrazoline] | powerful inhibitions | – | – | – | – | – | –
CN(C)CCCN1c2ccccc2Sc2ccccc21 [promazine] | powerful inhibitions | – | – | – | – | – | –
O=c1c2ccccc2[se]n1-c1ccccc1 [ebselen] | powerful inhibitions | full | full | full | substantial interference | – | interference on the Amplex Red/peroxidase assay [8]: substantial interference; stabilising effect in thermal shift analysis [9]: lack of any stabilising effect
CC1=C(O)C(=O)C=C2C1=CC=C1[C@@]2(C)CC[C@@]2(C)[C@@H]3C[C@](C)(C(=O)O)CC[C@]3(C)CC[C@]12C [celastrol] | powerful inhibitions | full | full | full | interfered with the MCLA auto-oxidation | – | stabilising effect in thermal shift analysis [9]: lack of any stabilising effect
OCCN1CCN(CCCN2c3ccccc3Sc3ccc(C(F)(F)F)cc32)CC1 [fluphenazine] | powerful inhibitions | – | – | – | – | mild scavenging activities | –
OCCN1CCN(CCCN2c3ccccc3Sc3ccc(Cl)cc32)CC1 [perphenazine] | powerful inhibitions | – | – | – | – | mild scavenging activities | –
O=c1[nH]c2ccccc2c2ccccc12 [phenanthridinone, 6(5H)-phenanthridinone] | – | – | – | – | – | mild scavenging activities | pattern of NOX inhibition (in words) (NOXs): assay-dependent inhibitory activities
Cc1ccc(C(=O)Nc2ccc(S(=O)(=O)O)c3cc(S(=O)(=O)O)cc(S(=O)(=O)O)c23)cc1NC(=O)c1cccc(NC(=O)Nc2cccc(C(=O)Nc3cc(C(=O)Nc4ccc(S(=O)(=O)O)c5cc(S(=O)(=O)O)cc(S(=O)(=O)O)c45)ccc3C)c2)c1 [suramin] | – | full | full | full | – | strong superoxide scavenger | Ki [1]: 390 ± 50 nM; Kd [11]: 52200 ± 1100 nM; stabilising effect in thermal shift analysis [9]: lack of any stabilising effect
C1CCC(C(CC2CCCCN2)C2CCCCC2)CC1 (stereo not drawn) [perhexiline] | – | not against NOX5 | – | – | interfered with the MCLA auto-oxidation | – | inhibition at 100 µM (human NOX2 [3]; read-out: inhibition of NOX2): 40 to 70%; inhibition at 100 µM (human NOX4; read-out: inhibition of NOX4): 40 to 70%
CC1=CC(=O)c2c(O)cccc2C1=O [plumbagin] | – | – | – | – | – | – | pattern of NOX inhibition (in words) (NOXs): assay-dependent inhibitory activities
CN(C)c1cccc(-c2c3c(=O)n(-c4ccccc4Cl)[nH]c3cc(=O)n2C)c1 [GKT137831] | powerful inhibitions | – | – | strong NOX4 inhibitors | substantial interference | – | inhibition of NOX2 with MCLA (in words) (human NOX2 [12]): moderately active; interference on the Amplex Red/peroxidase assay [8]: substantial interference; inhibition of NOX5 with the MCLA-based protocol (in words) (bacterial NOX5 [5]; 100 μM compound, MCLA assay): moderately active
